High-throughput results from PubChem BioAssay.
Shown are actives, neighbours in structure and some others; about 0.85% of the full set was active somewhere.
V1aR counter: V1a receptor agonism, counter-screen for OXTR agonists; P37288; CHO-V1R cells, Fluo-8 calcium fluorescence, agonist mode; 0% DMSO, 100% 3 nM vasopressin; activation, % at 3 µM; hit rate 0.25% among 320,000; AID 2797;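 active = activation above the mean activation of all tested compounds plus 3 SD, per screening run, cut at about 20% in these data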;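 also: signal is peak over basal fluorescence ratio across a 100 second FLIPR read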
OXTR agonist: activates the human oxytocin receptor; activation, % at 3 µM; P30559; CHO-OTR cells, Fluo-8 calcium fluorescence; normalized: DMSO 0%, oxytocin 100%; hit rate 0.32% among 320,000;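 active = activation above the mean of all tested compounds plus 3 SD, cutoff set per screening run, cut at about 20% in these data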;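 also: peak over basal fluorescence ratio from a 100 s FLIPR kinetic read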
Target sequence (P30559 whole entry, looked up): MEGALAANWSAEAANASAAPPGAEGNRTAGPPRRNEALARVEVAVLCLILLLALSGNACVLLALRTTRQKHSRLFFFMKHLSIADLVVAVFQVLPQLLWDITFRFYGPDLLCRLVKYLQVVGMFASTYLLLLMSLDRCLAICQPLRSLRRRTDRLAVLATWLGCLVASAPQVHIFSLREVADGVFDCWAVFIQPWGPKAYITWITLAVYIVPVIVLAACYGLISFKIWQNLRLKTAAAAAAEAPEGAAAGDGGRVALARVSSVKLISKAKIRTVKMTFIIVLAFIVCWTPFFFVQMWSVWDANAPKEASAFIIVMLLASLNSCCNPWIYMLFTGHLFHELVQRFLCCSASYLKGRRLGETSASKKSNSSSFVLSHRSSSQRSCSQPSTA
OXTR potentiate: potentiates the human oxytocin receptor response | CHO-OTR cells, Fluo-8 calcium fluorescence, potentiator mode; 0% = oxytocin EC15, 100% = EC100 | activation, % at 3 µM | hit rate 0.061% among 320,000 | P30559;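 active = activation above that plate's cutoff, the mean activation of tested compounds plus 3 SD, cut at about 6.6% in these data, passing the limit was not always enough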;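 also: 100% uses oxytocin at 75 nM as the full agonist control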
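Assay system: CHO cell line stably expressing human OTR | Also added: Oxytocin at about EC15, sub-maximal agonist stimulus | Times: Compound 6 min at room temperature before oxytocin, 100 s read | Measured by: Fluo-8 intracellular calcium fluorescence, ex 470-495, em 515-575 nm | Controls: EC15 oxytocin alone as 0%, 75 nM oxytocin as 100%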
TRPML3 ag: human mucolipin-3 channel agonism. Q8TDD5. HEK293 TRPML3-YFP, Fluo-8 calcium fluorescence; 100% = the carbachol control signal. activation, % at 3 µM. hit rate 0.29% among 220,000;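 active = activation above its plate's cutoff, the mean activation of the plate's test wells plus 3 SD, cut at about 12% in these data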;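 also: 0% = DMSO only wells and 100% = carbachol wells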
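Material: HEK293 cells stably carrying human TRPML3-YFP; compound dosing: single dose, 3 µM final nominal compound, 0.3% DMSO final; incubation: 1-h 37 °C dye load, 5-s basal, 120-s post-compound reads; technique: Fluo-8 intracellular calcium fluorescence, excitation 470-495 nm, emission 515-575 nm; read-out basis: percent activation from peak-to-basal fluorescence ratio, scaled between DMSO and carbachol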
CRFBP-R2 agonist: agonists of human CRF-binding protein/CRF-R2 receptor complex. HEK293 CRF-R2/CRF-BP, calcium dye fluorescence (FLIPR); percent of saturating CRF peptide response. activation, % at 13.2 µM. hit rate 0.46% among 350,000;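 active = activation of at least 50%, plus an integration ratio under a set limit after plate pattern correction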;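 also: plate controls were neutral control wells without compound for no effect and CRF at EC100 for full effect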
zfTRPN1 agonist: zebrafish TRPN1 (NompC) channel agonism; HEK293 zebrafish TRPN1-YFP, Fluo-8 calcium fluorescence; 100% = response to 87 µM carbachol; activation, % at 3 µM; hit rate 0.18% among 220,000; AID 1424;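 active = activation above its plate's cutoff, the mean activation of test wells on that plate plus 3 SD, cut at about 19% in these data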;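 also: 0% = DMSO alone and 100% = 87 µM carbachol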
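Material – zebrafish TRPN1-YFP in HEK293 cells · Doses – 3 µM single point · Schedule – dye 1 h 37 °C plus 30 min RT · Signal – Fluo-8 calcium fluorescence, excitation 470-495 nm, emission 515-575 nm · Read-out – % activation versus carbachol response · Control set – carbachol high, DMSO low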
TRPN1 ag 2: zebrafish TRPN1 agonism as TRPML3 agonist counter-screen | shares compounds with TRPML3 ag | HEK293 zebrafish TRPN1-YFP, Fluo-8 calcium fluorescence; scaled: carbachol wells 100%, DMSO wells 0% | activation, % at 3 µM | hit rate 10% among 310 | AID 1525;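 active = mean activation over replicates above a set limit taken from the earlier TRPN1 channel primary screen, cut at about 19% in these data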;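 also: 100% = carbachol and 0% = 0.3% DMSO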
TRPML3 confirm: human TRPML3 agonism, confirmation. shares compounds with TRPML3 ag. HEK293 TRPML3-YFP, Fluo-8 calcium fluorescence; 100% set by carbachol, 0% by DMSO. activation, % at 3 µM. hit rate 80% among 310. AID 1526;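 active = activation above a set limit derived from the earlier primary screen, cut at about 12% in these data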
* hit, by the source's call.

COc1ccc(/C=C/C(=O)OCC(=O)Nc2cccc(S(=O)(=O)NC3=NCCCCC3)c2)cc1 was read as V1aR counter 2, OXTR agonist 4, OXTR potentiate -9 and CRFBP-R2 agonist 2.
`COc1cc(C)nc(N(Cc2ccccc2)S(=O)(=O)c2ccc(C)cc2)n1` gave V1aR counter 0, OXTR agonist 1, OXTR potentiate -6, TRPML3 ag 27*, CRFBP-R2 agonist 6, zfTRPN1 agonist 1, TRPN1 ag 2 0 and TRPML3 confirm 50*.
For Cc1ccc(C(=O)NNC(=O)c2cccc(C)c2)cc1 the results were V1aR counter 1, OXTR agonist 0, OXTR potentiate -2, TRPML3 ag 1, CRFBP-R2 agonist -4 and zfTRPN1 agonist 2.
For CC1=CC(C)(C)N(C(=O)CSc2nnc(-c3ccc(C)cc3)o2)c2ccc(C)cc21 the results were V1aR counter 0, OXTR agonist -1, OXTR potentiate -20, TRPML3 ag 62*, CRFBP-R2 agonist 2, zfTRPN1 agonist 0, TRPN1 ag 2 -2 and TRPML3 confirm 49*.
Screening COCCN(C(=O)COC(=O)c1c(C)nn(-c2ccccc2)c1C)c1c(N)n(Cc2ccccc2)c(=O)[nH]c1=O returned CRFBP-R2 agonist 1.
COc1cc(OC)c(/C=C2\SC(=O)N(CC(=O)Nc3ccccc3F)C2=O)c(OC)c1 was read as V1aR counter 0, OXTR agonist 0, OXTR potentiate -9 and CRFBP-R2 agonist 2.
Cc1ccc2oc(C(=O)N3CCC(O)(c4ccccc4)CC3)c(C)c2c1 was read as V1aR counter 0, OXTR agonist 0, OXTR potentiate -11 and CRFBP-R2 agonist -1.
Cc1ccc(S(=O)(=O)Nc2ccccc2C(=O)Nc2nc(-c3ccc(F)cc3)cs2)cc1 was read as V1aR counter 10, OXTR agonist 12, OXTR potentiate -15, TRPML3 ag 12*, CRFBP-R2 agonist 22, zfTRPN1 agonist 14, TRPN1 ag 2 21* and TRPML3 confirm 10.
`CCC(Oc1cc(Cl)ccc1Cl)C(=O)NN1C(=O)C2C3CCC(C3=C(C)C)C2C1=O` (configuration not stated) gave V1aR counter -1, OXTR agonist -1, OXTR potentiate -9, TRPML3 ag 34*, CRFBP-R2 agonist 2, zfTRPN1 agonist 0, TRPN1 ag 2 2 and TRPML3 confirm 73*.
`Cc1noc(C)c1NC(=O)Nc1ccc2c(c1)C(=O)N([C@H](C)CO)C[C@H](C)[C@@H](CN(C)S(=O)(=O)c1cccs1)O2` gave V1aR counter 1, OXTR agonist 0, OXTR potentiate -8 and CRFBP-R2 agonist -1.
Screening CC(=O)c1ccc(NC(=S)NC(C)c2ccc(Cl)cc2Cl)cc1 (configuration not stated) returned V1aR counter 24*, OXTR agonist 25*, OXTR potentiate -13, TRPML3 ag 14*, CRFBP-R2 agonist 25, zfTRPN1 agonist 16, TRPN1 ag 2 17 and TRPML3 confirm 9.
Cc1ccc(-c2noc(CCC(=O)NCCCN3CCN(c4ccc(F)cc4)CC3)n2)cc1 was read as V1aR counter 15, OXTR agonist 9, OXTR potentiate -19, TRPML3 ag 3, CRFBP-R2 agonist 0 and zfTRPN1 agonist 4.
For O=C1CCC(=O)N1c1ccccc1OS(=O)(=O)c1ccccc1 the results were V1aR counter 0, OXTR agonist 0, OXTR potentiate -4 and CRFBP-R2 agonist -1.
`CCC(C(=O)Nc1cc(C)nn1-c1nc(C)cc(C)n1)c1ccccc1` (configuration not stated) gave V1aR counter 1, OXTR agonist -1, OXTR potentiate -11, TRPML3 ag 23*, CRFBP-R2 agonist 38, zfTRPN1 agonist 2, TRPN1 ag 2 2 and TRPML3 confirm 23*.
Screening CN1CCN(S(=O)(=O)c2cccc(C#N)c2)C(c2ccccc2)C1 (configuration not stated) returned CRFBP-R2 agonist 2.
For Cc1cc(N2C(=O)C3C4c5ccccc5C(c5ccccc54)C3C2=O)no1 (configuration not stated) the results were V1aR counter 0, OXTR agonist -2, OXTR potentiate -6, TRPML3 ag 13*, CRFBP-R2 agonist 2, zfTRPN1 agonist -3, TRPN1 ag 2 -1 and TRPML3 confirm 9.
`CCOC(=O)c1ccc(NC(=O)CN2C(=O)NC3(CCCCCCC3)C2=O)cc1` gave V1aR counter 0, OXTR agonist 0, OXTR potentiate -8 and CRFBP-R2 agonist 0.
Cc1ccc(S(=O)(=O)N2CCCCC2C(=O)N(C)c2ccccc2)cc1 (configuration not stated) was read as V1aR counter -1, OXTR agonist -2, OXTR potentiate -22 and CRFBP-R2 agonist -3.
For O=C(c1ccco1)N1CC2(CC(c3ccc(Cl)cc3)=NO2)CN1Cc1ccc(Br)cc1 (configuration not stated) the results were CRFBP-R2 agonist -1.
CCCOc1ccc(-c2c(C(=O)N/N=C/c3ccc(OC)cc3)nnn2-c2nonc2N)cc1 was read as V1aR counter 3, OXTR agonist 1, OXTR potentiate 5, TRPML3 ag 1, CRFBP-R2 agonist -1 and zfTRPN1 agonist 1.
Screening CN(C1CCCCC1)S(=O)(=O)c1cccc(C#N)c1 returned V1aR counter 0, OXTR agonist -1, OXTR potentiate -9, TRPML3 ag 63*, CRFBP-R2 agonist -2, zfTRPN1 agonist 0, TRPN1 ag 2 0 and TRPML3 confirm 44*.
For Cc1ccc(S(=O)(=O)N(C)CC(=O)O/N=C(\N)c2cccc([N+](=O)[O-])c2)cc1 the results were V1aR counter 5, OXTR agonist 3, OXTR potentiate -21, TRPML3 ag 62*, CRFBP-R2 agonist 1, zfTRPN1 agonist -1, TRPN1 ag 2 0 and TRPML3 confirm 48*.
For CS(=O)(=O)N(CC(=O)Nc1ccc(Br)cc1)C1CCCCC1 the results were V1aR counter -1, OXTR agonist 0, OXTR potentiate 0 and CRFBP-R2 agonist 0.
Screening Cc1onc(-c2ccc(Cl)cc2)c1-c1ccnn1S(=O)(=O)c1cccc(C(F)(F)F)c1 returned V1aR counter 1, OXTR agonist 1, OXTR potentiate -12, TRPML3 ag 33*, CRFBP-R2 agonist 5, zfTRPN1 agonist 1, TRPN1 ag 2 0 and TRPML3 confirm 51*.
For CN(c1ccccc1)S(=O)(=O)c1cccc(Cl)c1Cl the results were V1aR counter -1, OXTR agonist 0, OXTR potentiate -3, TRPML3 ag 53*, CRFBP-R2 agonist -4, zfTRPN1 agonist -2, TRPN1 ag 2 -4 and TRPML3 confirm 40*.
